This is an account of results in publication PMC8027986 (Cell chemical biology, 2020).

One test addresses recombinant PfMAGLLP (Plasmodium falciparum, UniProt Q8IJ22). Briefly: Fluorogenic substrate assay with rPfMAGLLP. Format: biochemical. As to conditions: for inhibition of esterase activity of PfMAGLLP: 1 μM compound; for inhibition at 1 µM: read-out: inhibition of esterase activity of PfMAGLLP.
The test system of test [1] is P. falciparum W2 parasites. Briefly: P. falciparum replication assay. It counts as cell-based, Plasmodium falciparum. As to conditions: for effect of isopentenyl pyrophosphate (IPP) on potency: 72 h growth assays in presence and absence of IPP; for EC50: Plasmodium falciparum, W2, 72 h, read-out: EC50 parasite growth inhibition. The method in brief:
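Synchronized ring-stage W2 parasites in human erythrocytes, at 1% parasitemia and 0.5% hematocrit, exposed to test compound for 72 h. Cultures fixed in 1% paraformaldehyde (final) for 30 min at room temperature, then stained overnight at 4°C with 50 nM YOYO-1. Infected (YOYO-1-positive) versus uninfected cells counted by flow cytometry.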

The subject of test [2] is Sal A-selected clones and parental Dd2_Polδ line. Briefly: IC50 determination for Sal A-selected clones. The conditions noted are these: versus parental Dd2_Polδ. Format: cell-based, Plasmodium falciparum.
Test [3] deals with serine hydrolases in Plasmodium falciparum parasites. The test is described as follows: FP-Rho labeling competition in whole Pf parasites. It counts as cell-based. The conditions noted are these: 1 μM Sal A. In a few lines:
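P. falciparum cultures (ring/trophozoite, 13% parasitemia) treated with DMSO or test compound for 3 h at 37°C. 50 μg clarified lysate labeled with 1 μM FP-Rho for 1 h at 37°C; SDS-PAGE with in-gel fluorescence scan.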

Test [4] concerns Pf lines expressing WT-GFP or S179T-GFP PfPARE. Briefly: Sal A sensitivity of parasites expressing WT or S179T PfPARE-GFP. Format: cell-based, Plasmodium falciparum. As to conditions: WT-GFP versus S179T-GFP.
The test system of test [5] is parasites expressing PfATP4 fused to GFP. The test is described as follows: Imaging of PfATP4-GFP parasites. It counts as cell-based, Plasmodium falciparum. As to conditions: 18 h treatment from 24-30 hpi; 2 μM Sal A or 6 μM Orlistat.
Test [6] has as its system Dd2 parasites overexpressing PfMAGLLP or other putative Sal A targets. Briefly: Dose-response assays with parasites overexpressing putative Sal A targets. It counts as cell-based, Plasmodium falciparum.
Test [7] concerns a variety of mammalian cell lines. The conditions noted are these: ref Schulze et al., 2015; cited from earlier work.
Test [8] concerns the target human depalmitoylase APT1 (Homo sapiens, UniProt O75608). The test is described as follows: FP-Rho labeling competition in HEK293T cells, APT1. Format: cell-based.
The subject of test [9] is T. gondii depalmitoylase PPT1 (TgPPT1). The test is described as follows: FP-Rho labeling competition in T. gondii parasites. It counts as cell-based, Toxoplasma gondii. As to conditions: WT (Δku80) and ΔPPT1 parasites.
Test [10] concerns the target human depalmitoylase APT2 (Homo sapiens, UniProt O95372). The test is described as follows: FP-Rho labeling competition in HEK293T cells, APT2. Format: cell-based. The method in brief: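 Lysates of treated HEK293T cells, clarified at 4°C and quantified by BCA; 50 μg lysate labeled with 1 μM FP-Rho for 1 h at 37°C. Reactions quenched in reducing SDS sample buffer, resolved by SDS-PAGE, and gel fluorescence scanned (532-nm laser, 610-nm filter).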

human depalmitoylase APT2, sequence (O95372 whole entry): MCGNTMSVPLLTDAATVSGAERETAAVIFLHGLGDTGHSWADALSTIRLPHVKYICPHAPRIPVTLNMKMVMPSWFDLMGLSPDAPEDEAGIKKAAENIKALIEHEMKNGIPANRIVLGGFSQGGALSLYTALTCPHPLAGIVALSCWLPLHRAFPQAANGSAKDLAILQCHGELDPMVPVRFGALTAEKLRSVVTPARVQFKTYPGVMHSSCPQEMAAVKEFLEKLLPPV
human depalmitoylase APT1, sequence (O75608 whole entry): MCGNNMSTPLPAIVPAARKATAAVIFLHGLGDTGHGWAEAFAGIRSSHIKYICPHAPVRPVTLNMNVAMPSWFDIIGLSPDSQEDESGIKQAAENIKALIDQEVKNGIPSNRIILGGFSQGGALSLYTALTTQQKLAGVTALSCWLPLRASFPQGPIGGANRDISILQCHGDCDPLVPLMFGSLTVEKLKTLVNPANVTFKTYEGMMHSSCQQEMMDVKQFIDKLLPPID

For the compound `O=C(ON1C(=O)CCC1=O)N1CCN(C(c2ccc(Cl)cc2)c2ccc(Cl)cc2)CC1` [MJN110], the “inhibition of esterase activity of PfMAGLLP” value at recombinant PfMAGLLP is “more than 90%”.
As for `O=C(Oc1ccc([N+](=O)[O-])cc1)N1CCC(C(O)(c2ccc3c(c2)OCO3)c2ccc3c(c2)OCO3)CC1` [JZL 184], at recombinant PfMAGLLP, the “inhibition of esterase activity of PfMAGLLP” value turned out to be 25%.
As to Salinipostin alkyne [Sal alk], in test [1], the “effect of isopentenyl pyrophosphate (IPP) on potency” value is recorded as “unaffected by IPP”. Further, in test [1] (Pf parasites, Figure S1), the “potency against Pf parasites compared with parent natural product” value is recorded as “retained full potency”.
Usually EC50 stands for the concentration giving half of the maximal effect. By inhibition is commonly meant the relative decrease from the control value, in per cent. In the case of `O=C(OC(C(F)(F)F)C(F)(F)F)N1CCN(C(c2ccc(Cl)cc2)c2ccc(Cl)cc2)CC1` [JW651], the EC50 in test [1] turned out to be 839 nM. Moreover, the “decrease in potency against parasites as compared with Sal A” value in [1] (W2 parasites) was found to be 16 fold. For the same compound, the “cross-resistance of Sal A-selected clones” value in [2] is reported as “no cross-resistance”. In addition, on recombinant PfMAGLLP, the “potency against recombinant PfMAGLLP relative to Sal A” value is “virtually identical potency as Sal A” and the inhibition at 1 µM was > 90%.
As a reminder, the IC50 is the concentration at which inhibition is half-maximal. For the compound `O=C(OC(C(F)(F)F)C(F)(F)F)N1CCC(C(O)(c2ccc3c(c2)OCO3)c2ccc3c(c2)OCO3)CC1` [KML29], at recombinant PfMAGLLP, the IC50 turned out to be 163 nM and the inhibition at 1 µM was > 90%.
As for Salinipostin A [Sal A], the “inhibition of FP-Rho labeling of hydrolases in whole Pf parasites” value in test [3] is “Several hydrolases were inhibited”. Besides, in test [1], the “effect of isopentenyl pyrophosphate (IPP) on potency” value is recorded as “unaffected by IPP”. Also, the “sensitivity of parasites expressing WT or catalytically dead PfPARE” value in [4] was “equally sensitive”. Also, the “plasma membrane phenotype of schizonts” value in test [5] is listed as “disorganized plasma membranes that failed to properly surround the merozoites”. For the same compound, the “shift in EC50 in parasites overexpressing PF3D7_0808500 or PF3D7_0818600” value in [6] (exogenous overexpression) is recorded as “no shift in EC50”. In addition, the “shift in EC50 in parasites overexpressing PfMAGLLP versus WT” value in test [6] (exogenously transfected plasmid) was “no apparent shift”. In addition, the “selectivity index over a variety of mammalian cell lines” value in test [7] was > 1,000. Also, in test [8], the “inhibition of APT1 (FP-Rho competition)” value is “inhibits the human depalmitoylases APT1 and APT2 in a dose-dependent manner”. The “competition with FP-Rho for labeling of TgPPT1” value in [9] was “able to compete with FP-Rho for labeling of TgPPT1”. In test [10], the “inhibition of APT2 (FP-Rho competition)” value is “inhibits the human depalmitoylases APT1 and APT2 in a dose-dependent manner”; the “relative potency APT2 versus APT1” value is on record as “increased potency against APT2 over APT1”.
On to `CCCCCCCCCCC[C@@H](C[C@@H]1OC(=O)[C@H]1CCCCCC)OC(=O)[C@H](CC(C)C)NC=O` [Orlistat], for which, in test [1], the EC50 was determined as 280 nM. In test [5], the “plasma membrane phenotype of schizonts” value is “disorganized plasma membranes that failed to properly surround the merozoites”. Besides, the “cross-resistance of Sal A-selected clones” value in test [2] is given as “No significant cross-resistance”. Further, the “potency against recombinant PfMAGLLP relative to Sal A” value at recombinant PfMAGLLP is listed as “equipotent to Sal A”.
